Assay results as given in ChEMBL document CHEMBL4257457, “N-Heterocyclic borneol derivatives as inhibitors of Marburg virus glycoprotein-mediated VSIV pseudotype entry” (Medchemcomm, 2017).

How the values were obtained:
[1] = test system: HEK293; experiment: Cytotoxicity against HEK293 cells assessed as reduction in cell viability after 48 hrs by MTT assay; type: cell-based; details: human, hek293, 48 h
Summary of the method: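 HEK293 target cells were exposed to the compounds and viability was read by MTT assay.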

[2] = Selectivity ratio of IC50 for Marburg virus envelope glycoprotein-mediated cell entry in rVSIV-deltaG-MarV-GP pseuotype virus infected HEK293 cells to IC50 for Vesicular stomatitis Indiana virus envelope glycoprotein-mediated cell entry in rVSIV-deltaG-G pseudotype virus infected HEK293 cells
Summary of the method: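 Specificity coefficient is IC50 for rVSIV-ΔG-MarV-GP divided by IC50 for rVSIV-ΔG-G. Each IC50 came from HEK293 cells infected with that pseudotype (same VSIV capsid, different glycoprotein) with or without compound, at low-toxicity concentrations. Transduced luciferase was measured 24 h post-infection.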

[3] = Selectivity index, ratio of CC50 for HEK293 cells to IC50 for Marburg virus envelope glycoprotein-mediated cell entry in rVSIV-deltaG-MarV-GP pseuotype virus infected HEK293 cells; type: toxicity; details: human, read-out: Ratio CC50/IC50
Summary of the method: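 Selectivity index is CC50 divided by IC50 against the MARV-GP pseudotype. CC50 came from an MTT assay on HEK293 cells. For IC50, HEK293 cells were infected with rVSIV-ΔG-MarV-GP with or without compound, across a low-toxicity concentration range chosen from CC50. The luciferase signal was read 24 h post-infection.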

Compound: CC1CCN(CCC(=O)O[C@@H]2C[C@@H]3CC[C@@]2(C)C3(C)C)CC1
- CC50 [1]: 215 µM
- Ratio IC50 [2]: 34
- selectivity ratio [3]: 60

Compound: CC1(C)[C@H]2CC[C@]1(C)[C@H](OC(=O)CN1CCCCC1)C2
- CC50 [1]: 321 µM
- Ratio IC50 [2]: 1
- selectivity ratio [3]: 4

Compound: CN1CCN(CCC(=O)O[C@@H]2C[C@@H]3CC[C@@]2(C)C3(C)C)CC1
- CC50 [1]: 421 µM
- Ratio IC50 [2]: 16
- selectivity ratio [3]: 20

Compound: CN1CCN(CC(=O)O[C@@H]2C[C@@H]3CC[C@@]2(C)C3(C)C)CC1
- CC50 [1]: 637 µM
- Ratio IC50 [2]: 4
- selectivity ratio [3]: 14

Compound: CC1(C)[C@H]2CC[C@]1(C)[C@H](OC(=O)CN1CCOCC1)C2
- CC50 [1]: 1280 µM
- Ratio IC50 [2]: 1
- selectivity ratio [3]: 5

Compound: CCCCN(CCCC)CCC(=O)O[C@@H]1C[C@@H]2CC[C@@]1(C)C2(C)C
- CC50 [1]: 86 µM
- Ratio IC50 [2]: 8
- selectivity ratio [3]: 15

Compound: COc1ccc(CCN(C)CCCC(C#N)(c2ccc(OC)c(OC)c2)C(C)C)cc1OC (configuration not stated)
- CC50 [1]: 280 µM

Compound: CC1(C)[C@H]2CC[C@]1(C)[C@H](OC(=O)CCN1CCNCC1)C2
- CC50 [1]: 207 µM
- Ratio IC50 [2]: 10
- selectivity ratio [3]: 21

Compound: CC1CCN(CC(=O)O[C@@H]2C[C@@H]3CC[C@@]2(C)C3(C)C)CC1
- CC50 [1]: 240 µM
- Ratio IC50 [2]: 3
- selectivity ratio [3]: 9

Compound: CC1(C)[C@H]2CC[C@]1(C)[C@H](OC(=O)CCN1CCCCC1)C2
- CC50 [1]: 302 µM
- Ratio IC50 [2]: 14
- selectivity ratio [3]: 35

Compound: CC1(C)[C@H]2CC[C@]1(C)[C@H](OC(=O)CCN1CCCC1)C2
- CC50 [1]: 684 µM
- Ratio IC50 [2]: 2
- selectivity ratio [3]: 59

Compound: CC1(C)[C@H]2CC[C@]1(C)[C@H](OC(=O)CCN1CCOCC1)C2
- CC50 [1]: 406 µM
- Ratio IC50 [2]: 3
- selectivity ratio [3]: 5

Compound: CCN1CCN(CCC(=O)O[C@@H]2C[C@@H]3CC[C@@]2(C)C3(C)C)CC1
- CC50 [1]: 474 µM
- Ratio IC50 [2]: 11
- selectivity ratio [3]: 47

Compound: CC1(C)[C@H]2CC[C@]1(C)[C@H](O)C2 [(-)-BORNEOL]
- CC50 [1]: > 3000 µM
- Ratio IC50 [2]: > 3
- selectivity ratio [3]: > 14

Compound: CCN1CCN(CC(=O)O[C@@H]2C[C@@H]3CC[C@@]2(C)C3(C)C)CC1
- CC50 [1]: 859 µM
- Ratio IC50 [2]: 15
- selectivity ratio [3]: 29

Compound: CC1(C)[C@H]2CC[C@]1(C)[C@H](OC(=O)CN1CCCC1)C2
- CC50 [1]: 480 µM
- Ratio IC50 [2]: 5
- selectivity ratio [3]: 9

Compound: CC1(C)[C@H]2CC[C@]1(C)[C@H](OC(=O)CN1CCNCC1)C2
- CC50 [1]: 361 µM
- Ratio IC50 [2]: 3
- selectivity ratio [3]: 18

Compound: CCCCN(CCCC)CC(=O)O[C@@H]1C[C@@H]2CC[C@@]1(C)C2(C)C
- CC50 [1]: 73 µM
- Ratio IC50 [2]: 2
- selectivity ratio [3]: 6
